Experimental data from ChEMBL document CHEMBL1145490, “Beta-lactam resistance in Haemophilus parasuis Is mediated by plasmid pB1000 bearing blaROB-1” (2007).
Converted amounts (≈) assume the structure as drawn.

Experiments:
Type in all cases: functional
Haemophilus parasuis [1] = assay: Antimicrobial activity against Haemophilus parasuis BB 1024; settings: Glaesserella parasuis
Procedure, shortened: (§1)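 H. parasuis isolates grown on chocolate agar and in Haemophilus test medium broth at 37°C under microaerophilic conditions (5% CO2). Susceptibility was profiled by disk diffusion and broth microdilution in Haemophilus test medium for fastidious bacteria, following a previously described method.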

Haemophilus parasuis [2] = assay: Antimicrobial activity against Haemophilus parasuis BB 1025; settings: Glaesserella parasuis; procedure, shortened: as §1
Escherichia coli [3] = assay: Antimicrobial activity against Escherichia coli
Escherichia coli [4] = assay: Antimicrobial activity against Escherichia coli pB1000 expressing ROB1 beta lactamase
Haemophilus parasuis [5] = assay: Antimicrobial activity against Haemophilus parasuis BB 1026; settings: Glaesserella parasuis; procedure, shortened: as §1
Haemophilus parasuis [6] = assay: Antimicrobial activity against Haemophilus parasuis ATCC 19417; settings: Glaesserella parasuis; procedure, shortened: as §1
Haemophilus parasuis [7] = assay: Antimicrobial activity against Haemophilus parasuis BB 1018; settings: Glaesserella parasuis; procedure, shortened: as §1
Haemophilus parasuis [8] = assay: Antimicrobial activity against Haemophilus parasuis BB 1019; settings: Glaesserella parasuis; procedure, shortened: as §1
Haemophilus parasuis [9] = assay: Antimicrobial activity against Haemophilus parasuis BB 1020; settings: Glaesserella parasuis; procedure, shortened: as §1
Haemophilus parasuis [10] = assay: Antimicrobial activity against Haemophilus parasuis BB 1021; settings: Glaesserella parasuis; procedure, shortened: as §1
Haemophilus parasuis [11] = assay: Antimicrobial activity against Haemophilus parasuis BB 1022; settings: Glaesserella parasuis; procedure, shortened: as §1
Haemophilus parasuis [12] = assay: Antimicrobial activity against Haemophilus parasuis BB 1023; settings: Glaesserella parasuis; procedure, shortened: as §1

| Compound | MIC (Haemophilus parasuis [1]) [µg/mL] | MIC (Haemophilus parasuis [2]) [µg/mL] | MIC (Escherichia coli [3]) [µg/mL] | MIC (Escherichia coli [4]) [µg/mL] | MIC (Haemophilus parasuis [5]) [µg/mL] | MIC (Haemophilus parasuis [6]) [µg/mL] | MIC (Haemophilus parasuis [7]) [µg/mL] | MIC (Haemophilus parasuis [8]) [µg/mL] | MIC (Haemophilus parasuis [9]) [µg/mL] | MIC (Haemophilus parasuis [10]) [µg/mL] | MIC (Haemophilus parasuis [11]) [µg/mL] | MIC (Haemophilus parasuis [12]) [µg/mL] |
| --- | --- | --- | --- | --- | --- | --- | --- | --- | --- | --- | --- | --- |
| CC1(C)S[C@@H]2[C@H](NC(=O)[C@H](N)c3ccc(O)cc3)C(=O)N2[C@H]1C(=O)O [AMOXICILLIN] | > 256 | > 256 | 4 (≈ 10.9 µM) | > 256 | ≤ 2 | ≤ 2 | > 256 | > 256 | > 256 | > 256 | > 256 | > 256 |
| N[C@@H](C(=O)N[C@@H]1C(=O)N2C(C(=O)O)=C(Cl)CS[C@H]12)c1ccccc1 [CEFACLOR ANHYDROUS] | > 16 | > 16 | 8 (≈ 21.8 µM) | 128 (≈ 348 µM) | ≤ 1 | ≤ 1 | > 16 | > 16 | > 16 | > 16 | > 16 | > 16 |
| CO/N=C(\C(=O)N[C@@H]1C(=O)N2C(C(=O)O)=C(COC(C)=O)CS[C@H]12)c1csc(N)n1 [CEFOTAXIME] | 0.06 (≈ 0.132 µM) | 0.06 (≈ 0.132 µM) | 0.06 (≈ 0.132 µM) | 0.06 (≈ 0.132 µM) | ≤ 0.03 | ≤ 0.03 | 0.06 (≈ 0.132 µM) | 0.06 (≈ 0.132 µM) | ≤ 0.03 | 0.06 (≈ 0.132 µM) | 0.06 (≈ 0.132 µM) | 0.12 (≈ 0.263 µM) |
| Cc1onc(-c2ccccc2)c1C(=O)N[C@@H]1C(=O)N2[C@@H]1SC(C)(C)[C@@H]2C(=O)O [OXACILLIN] | ≤ 0.25 | ≤ 0.25 | > 4 | > 4 | ≤ 0.25 | ≤ 0.25 | ≤ 0.25 | ≤ 0.25 | ≤ 0.25 | ≤ 0.25 | ≤ 0.25 | ≤ 0.25 |
